Active and inactive are the calls of the source. The rule behind the calls is not given here. A value given as a limit tells only on which side of the number the result lay.

A short description of assay [1]: (§1) Cytoprotective activity in rat INS-1E cells assessed as suppression of recombinant rat IL-1beta/recombinant mouse IFN-gamma and TNF-alpha-induced nitrite production after 48 hrs by Griess assay. As to conditions: for IC50: Rattus norvegicus, INS-1E, 48 h. It counts as functional, cell-based. The procedure, abridged: (§2)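 Nitrite production was measured in INS-1E cells after 48 h with IL-1β 20 ng/mL, INF-γ 50 ng/mL and TNF-α 50 ng/mL plus increasing compound concentrations. Mean ± SD of 12 independent wells.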

Assay [2] in a line: (§3) Cytoprotective activity in rat INS-1E cells assessed as restoration of recombinant rat IL-1beta/recombinant mouse IFN-gamma and TNF-alpha-suppressed ATP level after 48 hrs by Cell Titer-Glo assay. It counts as functional, cell-based. Conditions: for EC50: Rattus norvegicus, INS-1E, 48 h. The procedure, abridged: (§4)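 INS-1E rat insulinoma cells exposed 48 h to IL-1β 20 ng/mL, INF-γ 50 ng/mL and TNF-α 50 ng/mL, with or without increasing compound concentrations. Cellular ATP was measured as a viability surrogate and normalized to untreated controls.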

Assay [3] can be described thus: (§5) Cytoprotective activity in rat INS-1E cells assessed as suppression of recombinant rat IL-1beta/recombinant mouse IFN-gamma and TNF-alpha-induced caspase-3 expression after 48 hrs by Caspase-Glo 3/7 assay. Conditions: for IC50: Rattus norvegicus, INS-1E, 48 h. It counts as functional, cell-based. The procedure, abridged:
(§6)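 INS-1E cells were given the 48 h cytokine cocktail (IL-1β 20 ng/mL, INF-γ 50 ng/mL, TNF-α 50 ng/mL) with rising compound concentrations. Caspase-3 activity, as a direct apoptosis readout, was normalized to untreated controls. Mean ± SD of 12 independent wells.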

In assay [4] the test system is INS-1E. Put plainly: (§7) Cytoprotective activity in rat INS-1E cells assessed as increase in recombinant rat IL-1beta/recombinant mouse IFN-gamma and TNF-alpha-suppressed glucose-stimulated insulin secretion preincubated for 48 hrs followed by KRBH buffer addition without glucose for 2 hrs and subsequently incubated with KRBH buffer in presence of glucose for 1 hr by ELISA. It counts as functional, cell-based. An outline of the steps: (§8)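 Cytokine-exposed INS-1E cells (48 h; IL-1β 20 ng/mL, INF-γ 50 ng/mL, TNF-α 50 ng/mL) were co-treated with a compound dose series, and glucose-stimulated insulin secretion was measured. EC50 and maximum activity were derived from the dose-response. Mean ± SD of 2 independent experiments.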

The subject of assay [5] is INS-1E. The description is as §1. It counts as functional, cell-based. The procedure, abridged: as §2
Assay [6] has as its system INS-1E. The assay is described as §3. It counts as functional, cell-based. The procedure, abridged:
as §4

The test system of assay [7] is INS-1E. In words: Cytoprotective activity in rat INS-1E cells assessed as restoration of recombinant rat IL-1beta/recombinant mouse IFN-gamma and TNF-alpha-suppressed ATP level at 2 uM after 48 hrs by Cell Titer-Glo assay. It counts as functional, cell-based. The procedure, abridged:
as §4

A short description of assay [8]: Cytoprotective activity in rat INS-1E cells assessed as increase in recombinant rat IL-1beta/recombinant mouse IFN-gamma and TNF-alpha-suppressed glucose-stimulated insulin secretion at 5 uM preincubated for 48 hrs followed by KRBH buffer addition without glucose for 2 hrs and subsequently incubated with KRBH buffer in presence of glucose for 1 hr by ELISA relative to control. It counts as functional. An outline of the steps: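 After 48 h exposure to the cytokine cocktail (IL-1β 20 ng/mL, INF-γ 50 ng/mL, TNF-α 50 ng/mL) with 5 µM compound added, INS-1E insulin secretion was measured at low (2) and high (16) glucose. Results are compared with untreated and no-cytokine cells. Mean ± SD of 2 independent experiments.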

In assay [9] the test system is INS-1E. Described as §5. It counts as functional, cell-based. An outline of the steps: as §6
Assay [10] in a line: as §7. It counts as functional, cell-based. As to conditions: for EC50: Rattus norvegicus, INS-1E. The procedure, abridged: as §8

`COc1ccc(O)c(/C=N/NC(=O)c2ccc(-c3nc4cc(C)c(C)cc4[nH]3)cc2)c1`: in assay [1], the “%max” value came out at 20% and the IC50 is greater than 30 µM. Further, in assay [2], the “%max” value is on record as 61% and the EC50 was 25.3 µM. Also, in [3], the “%max” value is 12% and the IC50 is greater than 30 µM. Moreover, the “%max” value in the assay on INS-1E [4] is “inactive”.

With `COc1ccc(/C=N/NC(=O)c2ccc(-c3nc4cc(C)c(C)cc4[nH]3)cc2)c(O)c1`, in assay [1], the “%max” value is given as 18% and the IC50 is greater than 30 µM. Further, in assay [2], the “%max” value is 54% and the EC50 stood at 29.3 µM. Besides, in [3], the “%max” value is 15% and the IC50 was greater than 30 µM. In addition, in the assay with INS-1E [4], the “%max” value was “inactive”.

Consider `Cc1cc2nc(-c3ccc(C(=O)N/N=C/c4cc(O)c(O)c(O)c4)cc3)[nH]c2cc1C`, for which the “%max” value came to 85% in assay [1], 98% in assay [2], 68% in [3] and 91% in [10]. Moreover, the IC50 in assay [1] is 9.47 µM; in assay [3], 18.5 µM. Further, the Activity result in the assay with INS-1E [5], in the assay with INS-1E [6], in the assay on INS-1E [9] and in the assay on INS-1E [4] was “Dose-dependent effect” throughout. Besides, the results for the EC50 in assay [2] and in [10] were 0.968 µM and 5.41 µM, respectively. Moreover, the outcome in the assay on INS-1E [7] was Active. Also, in assay [8], the “fold change (FC)” value was greater than 3.

On to `Cc1cc2nc(-c3ccc(C(=O)N/N=C/c4cc(O)ccc4O)cc3)[nH]c2cc1C`, for which the “%max” value in assay [1] was found to be 71%; in [2], 93%; in assay [3], 84%; in [10], 71%. For the same molecule, the IC50 in [1] worked out at 17.3 µM; in assay [3], 8.81 µM. The Activity result with INS-1E [5], in the assay on INS-1E [6], in the assay on INS-1E [9] and in the assay on INS-1E [4] was “Dose-dependent effect” throughout. The EC50 in assay [2] turned out to be 2.57 µM; in assay [10] it was 13.3 µM.

As to `Cc1cc2nc(-c3ccc(C(=O)N/N=C/c4ccc(O)cc4O)cc3)[nH]c2cc1C`, the “%max” value was found to be 72% in [1], 86% in assay [2], 75% in assay [3] and 64% in assay [10]. For the same molecule, the values for the IC50 in assay [1] and in assay [3] were 17.5 µM and 16.4 µM, respectively. The EC50 in [2] amounted to 7.28 µM.

As to `Cc1cc2nc(-c3ccc(C(=O)N/N=C/c4cccc(O)c4O)cc3)[nH]c2cc1C`, the “%max” value in assay [1] stood at 79%; in assay [2], 89%; in assay [3], 82%; in assay [10], 84%. Besides, the IC50 was 11.4 µM in assay [1] and 9.48 µM in assay [3]. In addition, the Activity result in the assay on INS-1E [5], in the assay on INS-1E [6], in the assay with INS-1E [9] and with INS-1E [4] was “Dose-dependent effect” throughout. For the same molecule, the figures for the EC50 in assay [2] and in assay [10] were 3.17 µM and 8.32 µM, respectively.

In the case of `Cc1cc2nc(-c3ccc(C(=O)N/N=C/c4ccc(O)c(O)c4)cc3)[nH]c2cc1C`, the “%max” value in assay [1] came to 68%; in assay [2], 73%; in assay [3], 22%; in assay [10], 53%. Further, the IC50 in [1] is 17.6 µM; in [3] it was greater than 30 µM. Further, in assay [2], the EC50 was determined as 16.7 µM.

For the origin of these results see ChEMBL document CHEMBL3616384, “Benzimidazole derivatives protect against cytokine-induced apoptosis in pancreatic β-Cells” (Bioorg Med Chem Lett, 2015).
